A value given as a limit tells only on which side of the number the result lay.

Assay [1] is described as follows: Cytotoxicity against human MIAPaCa2 cells assessed as reduction in cell proliferation measured after 48 hrs by SRB assay. The class given is functional, cell-based. Conditions: MIA PaCa-2, 48 h. The gist of the method:
(§1)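 SRB assay of net cell proliferation after continuous 48 h exposure to test compound. Inhibition is expressed as a percentage of non-treated controls. Samples were run in triplicate, and the mean IC50 (concentration giving 50% inhibition of proliferation) was calculated. Doxorubicin served as positive control.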

Assay [2] can be described thus: Cytotoxicity against human SK-MEL-2 cells assessed as reduction in cell proliferation measured after 48 hrs by SRB assay. Conditions: SK-MEL-2, 48 h. Type of assay: functional, cell-based. The gist of the method:
as §1

A short description of assay [3]: Cytotoxicity against human HCT15 cells assessed as reduction in cell proliferation measured after 48 hrs by SRB assay. Type of assay: functional, cell-based. Conditions: HCT-15, 48 h. In a few lines: as §1
Assay [4] in a line: Cytotoxicity against human SKOV3 cells assessed as reduction in cell proliferation measured after 48 hrs by SRB assay. The class given is functional, cell-based. To be noted: SK-OV-3, 48 h. In a few lines:
as §1

A short description of assay [5]: Cytotoxicity against human A549 cells assessed as reduction in cell proliferation measured after 48 hrs by SRB assay. Conditions: A549, 48 h. The class given is functional, cell-based. In a few lines:
as §1

Assay [6] has as its target T1, High affinity nerve growth factor receptor (Homo sapiens, UniProt P04629). Description: Inhibition of human N- terminal GST-tagged TrkA cytoplasmic domain (436 to 790 residues) expressed in baculovirus infected sf21 cells at 1 uM using biotinylated peptide substrate incubated for 15 mins followed by addition of ATP measured after 30 mins by TR-FRET assay relative to control.
Target sequence in this assay (P04629 33-796 limits assumed): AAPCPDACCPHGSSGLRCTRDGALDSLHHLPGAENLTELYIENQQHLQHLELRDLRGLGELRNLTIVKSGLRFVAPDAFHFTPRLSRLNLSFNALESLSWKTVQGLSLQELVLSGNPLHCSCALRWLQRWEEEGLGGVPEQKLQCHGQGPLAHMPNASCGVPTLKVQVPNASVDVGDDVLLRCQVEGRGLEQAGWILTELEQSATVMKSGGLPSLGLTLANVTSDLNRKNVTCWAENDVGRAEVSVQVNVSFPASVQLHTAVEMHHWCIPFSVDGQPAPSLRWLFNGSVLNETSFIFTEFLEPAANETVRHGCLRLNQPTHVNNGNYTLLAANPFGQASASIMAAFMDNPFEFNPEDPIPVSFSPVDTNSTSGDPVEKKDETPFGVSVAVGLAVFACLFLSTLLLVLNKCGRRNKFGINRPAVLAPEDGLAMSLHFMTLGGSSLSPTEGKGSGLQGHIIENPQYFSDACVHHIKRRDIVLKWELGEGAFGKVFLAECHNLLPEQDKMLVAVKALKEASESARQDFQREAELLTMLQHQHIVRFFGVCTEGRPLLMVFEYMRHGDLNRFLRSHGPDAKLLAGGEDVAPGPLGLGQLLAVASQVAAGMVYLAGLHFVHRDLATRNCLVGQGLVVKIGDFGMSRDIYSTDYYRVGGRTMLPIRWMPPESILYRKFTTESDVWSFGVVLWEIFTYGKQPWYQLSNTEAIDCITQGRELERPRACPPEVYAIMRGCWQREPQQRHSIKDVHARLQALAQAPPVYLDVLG

Assay [7] deals with T1, High affinity nerve growth factor receptor. Description: Inhibition of TrkA (unknown origin). In a few lines:
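Purified TrkA, biotinylated substrate peptide and inhibitor were preincubated 15 min at 25°C, then 100 µM ATP was added. After 30 min, Eu-cryptate anti-phosphotyrosine antibody (1 µM) and streptavidin-XL665 (125 nM) were added for 1 h. HTRF read at 320 nm excitation, 620/665 nm emission ratio. IC50 from % inhibition across 12 serial dilutions (0.03~10000 nM).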
Target sequence in this assay (P04629 whole entry, the tested form may be a part): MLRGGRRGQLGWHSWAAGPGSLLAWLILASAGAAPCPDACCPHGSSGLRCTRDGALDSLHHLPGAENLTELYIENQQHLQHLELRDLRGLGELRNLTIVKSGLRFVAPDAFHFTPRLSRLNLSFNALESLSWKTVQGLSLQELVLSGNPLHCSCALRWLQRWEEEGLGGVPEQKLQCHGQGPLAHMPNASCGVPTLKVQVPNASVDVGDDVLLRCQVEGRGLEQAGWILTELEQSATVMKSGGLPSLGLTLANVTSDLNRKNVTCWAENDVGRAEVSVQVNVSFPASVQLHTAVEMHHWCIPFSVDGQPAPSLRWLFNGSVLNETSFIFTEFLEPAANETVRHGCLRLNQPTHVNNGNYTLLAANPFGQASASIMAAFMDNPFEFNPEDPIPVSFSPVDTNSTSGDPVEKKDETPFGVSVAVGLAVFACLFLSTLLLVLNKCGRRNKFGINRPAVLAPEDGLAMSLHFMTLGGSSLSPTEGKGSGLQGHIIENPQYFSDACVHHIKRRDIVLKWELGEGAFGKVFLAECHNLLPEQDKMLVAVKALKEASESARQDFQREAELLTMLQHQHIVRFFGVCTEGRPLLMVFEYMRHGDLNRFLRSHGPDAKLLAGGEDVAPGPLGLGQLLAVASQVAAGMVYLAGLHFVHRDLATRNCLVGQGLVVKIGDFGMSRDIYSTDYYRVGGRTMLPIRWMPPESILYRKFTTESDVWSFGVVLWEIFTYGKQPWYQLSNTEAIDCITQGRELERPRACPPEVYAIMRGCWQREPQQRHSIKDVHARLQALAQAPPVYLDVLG

Assay [8] shares this target. Nature of the assay: Inhibition of TrkA (unknown origin) by ELISA.
Target sequence in this assay (P04629 whole entry, the tested form may be a part): as above
Assay [9] has the same target. Nature of the assay: Inhibition of human N- terminal GST-tagged TrkA cytoplasmic domain (436 to 790 residues) expressed in baculovirus infected sf21 cells using biotinylated peptide substrate incubated for 15 mins followed by addition of ATP measured after 30 mins by TR-FRET assay.
Target sequence in this assay (P04629 whole entry, the tested form may be a part): as above
Assay [10] shares this target. Description: Inhibition of human TrkA expressed in human U2OS cells assessed as inhibition of NGF-induced response measured after 1 hr by beta-galactosidase assay. The class given is cell-based.
Target sequence in this assay (P04629 whole entry, the tested form may be a part): as above

With `COc1ccc(/C=N/NC(=O)c2ccccc2O)cc1`, the half-inhibitory concentration (IC50) worked out at 8.64 µM in assay [1]; 15.2 µM in assay [2]; 28.1 µM in [3]; 14.4 µM in assay [4]; 12.9 µM in assay [5].

For the compound `CN(C)c1ccc(/C=N/NC(=O)c2ccccc2O)cc1`, the IC50 was found to be 20.7 µM in assay [1]; 19.3 µM in assay [2]; 38.4 µM in [3]; 18.5 µM in assay [4]; 21.5 µM in assay [5].

Regarding `O=C(N/N=C/c1ccc([N+](=O)[O-])cc1)c1ccccc1O`, the IC50 is 6.73 µM in assay [1]; 9.34 µM in [2]; 22.7 µM in [3]; 8.8 µM in assay [4]; 8.72 µM in assay [5].

As for `COc1ccc(/C=N/NC(=O)c2ccccc2O)c(OC)c1`, the IC50 came to 11.3 µM in [1]; 19.6 µM in [2]; 25.7 µM in assay [3]; 14.5 µM in assay [4]; 31.3 µM in assay [5]. Also, in assay [6], the inhibition was found to be 7.61%.

The compound `COc1ccccc1/C=C/C(=O)Nc1nc(N)n(-c2ccccc2)n1` returned an IC50 in assay [7] of 0.027 µM.

Regarding `CC1(C)C[C@H](c2cc(F)ccc2F)N(c2ccn3ncc(NC(=O)c4cnccn4)c3n2)C1`, the IC50 in assay [8] was found to be 0.002 µM.

Regarding `O=C(N/N=C/c1ccc(O)c(O)c1O)c1ccccc1O`, the IC50 in assay [1] is 2.21 µM; in assay [2] it was 1.84 µM; in [3], 3.71 µM; in assay [4], 1.96 µM; in assay [5] it was 7.16 µM; in assay [9], 0.38 µM. Moreover, in assay [6], the inhibition stood at 90.9%.

Turning to `O=C(N/N=C/c1ccc(Cl)cc1)c1ccccc1O`, the IC50 in [1] was found to be 7.19 µM; in [2], 14.3 µM; in assay [3] it was 20.9 µM; in assay [4] it was 9.83 µM; in [5], 22.2 µM. This compound also had an inhibition in [6] of 6.92%.

Consider `COc1cccc2c1C(=O)c1c(O)c3c(c(O)c1C2=O)C[C@@](O)(C(=O)CO)C[C@@H]3O[C@H]1C[C@H](N)[C@H](O)[C@H](C)O1` [DOXORUBICIN], for which the IC50 in assay [1] amounted to 0.049 µM; in [2], 0.001 µM; in assay [3], 0.872 µM; in assay [4], 0.074 µM; in [5], 0.021 µM.

For the compound `O=C(N/N=C/c1ccccc1)c1ccccc1O`, the IC50 in [1] is 2.46 µM; in assay [2] it was 9.77 µM; in [3] it was 21.3 µM; in assay [4] it was 5.94 µM; in [5], 2.78 µM.

In the case of `Nc1ccc(Cc2cccc(NC(=O)N3CCN(c4ccccc4)C3=O)c2)cn1`, the IC50 in assay [7] turned out to be 0.02 µM.

Consider `O=C(N/N=C/c1ccc(O)cc1O)c1ccccc1O`, for which the IC50 was determined as 0.48 µM in assay [1]; 1.43 µM in assay [2]; 0.89 µM in assay [3]; 0.87 µM in assay [4]; 2.46 µM in assay [5]; 0.232 µM in assay [9]. The compound further gave an inhibition in [6] of 92.4%.

As to `COc1ncc(C(=O)C2CC(C(C)C)c3ncncc32)cc1NC(=O)Nc1cc(Cl)cc(Cl)c1` (configuration not stated), the IC50 in [10] worked out at 0.048 µM.

As to `O=C(N/N=C/c1ccc(O)cc1)c1ccccc1O`, the IC50 in [1] came out at 1.18 µM; in assay [2] it was 5.46 µM; in assay [3], 8.6 µM; in assay [4], 9.1 µM; in assay [5] it was 2.86 µM. In assay [6], this compound had an inhibition of 20.6%.

Compound `Cn1cc(/C=C2\C(=O)Nc3cccnc32)c2ccccc21` yielded an inhibition in [6] of more than 99%.

In turn, `Oc1ccc(Nc2nc(-c3ccccc3O)nc3ccccc23)cc1` showed a 50% inhibitory concentration (IC50) in [7] of 0.303 µM.

For `Cc1ccc(/C=N/NC(=O)c2ccccc2O)cc1`, the IC50 in assay [1] is 4.45 µM; in [2], 13.1 µM; in assay [3] it was 26.9 µM; in assay [4] it was 9.81 µM; in assay [5] it was 6.74 µM. The compound also yielded an inhibition in assay [6] of 3.7%.

Consider `O=C(N/N=C/c1ccccc1[N+](=O)[O-])c1ccccc1O`, for which the IC50 came out at 14 µM in [1]; 19.4 µM in assay [2]; 34.6 µM in [3]; 19.6 µM in assay [4]; 23.2 µM in assay [5].

With `O=C(N/N=C/c1ccc(O)c(O)c1)c1ccccc1O`, the IC50 in [1] is 4.74 µM; in [2], 8.86 µM; in assay [3], 10 µM; in assay [4] it was 9.14 µM; in assay [5], 3.15 µM; in assay [9], 2.54 µM. In assay [6], the inhibition stood at 92.9%.

Take `CCc1ncc(C(=O)C2CC([C@@H](C)CO)c3ncncc32)cc1NC(=O)Cc1ccc(C(F)(F)F)cc1` (some centres not stated): the IC50 in assay [10] is 0.013 µM.
